Activity calls are given as the source filed them. The calls are words filed in the database; no cut-off is given here.
Tests used:
NAD kinase [1] = target: T1, NAD kinase (Homo sapiens, UniProt O95544); assay: Inhibition of human NADK by HPLC analysis
T1 sequence (O95544 whole entry): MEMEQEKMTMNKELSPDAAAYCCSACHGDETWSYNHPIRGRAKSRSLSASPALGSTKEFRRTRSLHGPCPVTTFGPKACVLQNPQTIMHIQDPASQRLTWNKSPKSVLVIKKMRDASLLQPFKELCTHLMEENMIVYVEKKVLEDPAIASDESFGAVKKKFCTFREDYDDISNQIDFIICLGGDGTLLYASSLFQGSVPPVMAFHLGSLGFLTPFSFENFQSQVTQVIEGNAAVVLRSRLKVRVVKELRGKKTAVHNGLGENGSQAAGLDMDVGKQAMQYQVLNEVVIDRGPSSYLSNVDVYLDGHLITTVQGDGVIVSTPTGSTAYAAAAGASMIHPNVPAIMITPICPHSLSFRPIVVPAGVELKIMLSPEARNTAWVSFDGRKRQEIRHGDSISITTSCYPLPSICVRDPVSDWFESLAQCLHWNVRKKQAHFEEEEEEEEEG

NAD kinase [2] = target: T1, NAD kinase; assay: Inhibition of NADK (unknown origin) by HPLC analysis
CCRF-CEM = assay: Cytotoxicity against human CCRF-CEM cells assessed as inhibition of cell growth; format: functional, cell-based
MOLT-4 = assay: Cytotoxicity against human MOLT-4 cells assessed as inhibition of cell growth; format: functional, cell-based
RL = assay: Cytotoxicity against human RL cells assessed as inhibition of cell growth; format: functional, cell-based
[3] = Cytotoxicity against human C85 cells assessed as inhibition of cell growth; format: functional, cell-based; conditions: CCCL-1
NAD kinase [4] = target: T1, NAD kinase; assay: Binding affinity to N-terminal full length NADK (unknown origin) expressed in Escherichia coli BL21(DE3) cells assessed as dissociation constant by surface plasmon resonance assay
NAD kinase [5] = target: T1, NAD kinase; assay: Inhibition of NADK delta 95 kinase domain (unknown origin) at 80 uM measured after 30 mins by […]
[6] = target: T2, NAD kinase (Homo sapiens) (UniProt O95544); assay: Binding affinity to human NADK (410 to 418 residues) assessed as decrease in deuterium incorporation at 80 uM measured after 30 mins by HDX-MS analysis; set-up: scale not given: the % may be the effect or the level left
T2 sequence (whole entry): T1 sequence (O95544 whole entry)

[7] = target: T2, NAD kinase (Homo sapiens); assay: Binding affinity to human NADK (155 to 164 residues) assessed as decrease in deuterium incorporation at 80 uM measured after 30 mins by HDX-MS analysis; set-up: scale not given: the % may be the effect or the level left
[8] = target: T2, NAD kinase (Homo sapiens); assay: Binding affinity to human NADK (345 to 365 residues) assessed as decrease in deuterium incorporation at 80 uM measured after 30 mins by HDX-MS analysis; set-up: scale not given: the % may be the effect or the level left
PC-9 = assay: Cytotoxicity against human PC-9 cells harboring wild type KRAS assessed as inhibition of cell growth at 60 uM measured on day 4; format: functional, cell-based
In short: (§1)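 Lung cancer cell lines (PC-9 KRAS WT, A549 KRAS G12S, H358 and H23 KRAS G12C) exposed to a range of concentrations. Growth curves were built by following cell number over days (day 4 is cited) against a DMSO control. n = 3 replicates; significance was judged at P < 0.05, 0.01 and 0.001.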

A549 [9] = assay: Cytotoxicity against human A549 cells harboring KRAS […] mutant assessed as inhibition of cell growth at 30 uM; format: functional, cell-based
NCI-H358 = assay: Cytotoxicity against human H358 cells harboring KRAS G12C mutant assessed as inhibition of cell growth at 30 uM; format: functional; in short: as §1
NCI-H23 = assay: Cytotoxicity against human H23 cells harboring KRAS G12C mutant assessed as inhibition of cell growth at 30 uM; format: functional; in short: as §1
A549 [10] = assay: Cytotoxicity against human A549 cells harboring KRAS G12S mutant assessed as inhibition of cell growth at 50 uM
NAD kinase [11] = target: T1, NAD kinase; assay: Non-competitive inhibition of N-terminal full length NADK (unknown origin) expressed in Escherichia coli BL21(DE3) cells by enzymatic activity assay

For `Nc1ncnc2c1ncn2[C@@H]1O[C@H](CSSC[C@H]2O[C@@H](n3c(Br)nc4c(N)ncnc43)[C@H](O)[C@@H]2O)[C@@H](O)[C@H]1O`, which Ki (NAD kinase [1]) is on record?
The Ki was 6 µM.

Which IC50 (NAD kinase [2]) does the source give for `Oc1cc(O)c2c(c1)O[C@H](c1cc(O)c(O)c(O)c1)[C@H](O)C2` [EPIGALLOCATECHIN] here?
Its IC50 is over 100 µM.

For `NC(=S)c1cccnc1`, which IC50 (CCRF-CEM) is on record?
Its IC50 is 10 µM.

What about the IC50 (MOLT-4) of the same molecule?
Its IC50 is 10 µM.

And the IC50 (RL)?
The IC50 was 10 µM.

And the IC50 [3]?
Its IC50 is 10 µM.

What does the source list for `O=C(O[C@@H]1Cc2c(O)cc(O)cc2O[C@@H]1c1cc(O)c(O)c(O)c1)c1cc(O)c(O)c(O)c1` [EPIGALOCATECHIN GALLATE]?
Kd (NAD kinase [4]): 1.78 µM; IC50 (NAD kinase [5]): 0.96 µM; Activity [6]: 21.8%; Activity [7]: 12.9%; Activity [8]: 21.1%; Activity (PC-9): Active; Activity (A549 [9]): Active; inhibition at 30 µM (NCI-H358): 100%; inhibition at 30 µM (NCI-H23): 100%; inhibition at 50 µM (A549 [10]): 100%; Ki (NAD kinase [11]): 3.28 µM

Which IC50 (NAD kinase [2]) does the source give for `Oc1cc(O)c2c(c1)O[C@@H](c1cc(O)c(O)c(O)c1)[C@H](O)C2` [(-)-GALLOCATECHIN] here?
Its IC50 is over 100 µM.

For `Nc1ncnc2c1nc(Br)n2[C@@H]1O[C@H](CSSC[C@H]2O[C@@H](n3c(Br)nc4c(N)ncnc43)[C@H](O)[C@@H]2O)[C@@H](O)[C@H]1O`, which Ki (NAD kinase [1]) is on record?
The Ki was 6 µM.

With `Nc1ncnc2c1ncn2[C@@H]1O[C@H](CSSC[C@H]2O[C@@H](n3cnc4c(N)ncnc43)[C@H](O)[C@@H]2O)[C@@H](O)[C@H]1O` as the molecule, how does the Ki (NAD kinase [1]) read?
Its Ki is 45 µM.

— ChEMBL document CHEMBL5113552, “(-)-Epigallocatechin Gallate is a Noncompetitive Inhibitor of NAD Kinase” (ACS Med Chem Lett, 2022)
